Assay [1] relates to CWR22R. Briefly: Antiproliferative activity against human 22Rv1 cells at 10 uM after 72 hrs by sulforhodamine B colorimetric proliferation assay. It is filed as functional, cell-based.
The target of assay [2] is T1, Aldo-keto reductase family 1 member C3 (Homo sapiens, UniProt P42330).
T1 sequence (P42330 whole entry): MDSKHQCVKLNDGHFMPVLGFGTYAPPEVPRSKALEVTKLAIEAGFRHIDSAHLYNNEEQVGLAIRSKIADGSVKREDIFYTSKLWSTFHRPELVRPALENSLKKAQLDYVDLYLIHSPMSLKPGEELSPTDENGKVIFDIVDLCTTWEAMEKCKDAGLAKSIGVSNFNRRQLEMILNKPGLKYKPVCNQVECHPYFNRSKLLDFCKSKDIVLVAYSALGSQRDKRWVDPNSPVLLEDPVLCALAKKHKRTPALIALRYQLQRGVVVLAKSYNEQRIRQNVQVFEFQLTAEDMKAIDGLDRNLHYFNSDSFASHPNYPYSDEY
Briefly: Inhibition of recombinant human AKR1C3 expressed in Escherichia coli BL21 (DE) using [14C]androstenedione as substrate in presence of NADPH generating system. A digest of the protocol: (§1)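 E. coli expressing AKR1C3, unlysed, suspended in 100 mM phosphate pH 6.6 (~15 µg protein). Incubated with [14C]androstenedione (6×10^-4 µCi), Tween 80 0.1 mg/mL, 1 mM ATP, 1 mM MgCl2 and NADPH-generating system (1 mM NADP+, 3 mM glucose-6-phosphate, 3 U G6PDH) for 30 min at 30 °C with shaking. Conversion to testosterone quantified by radioactivity scanning of TLC.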

For assay [3], the target named is T2, Aldo-keto reductase family 1 member C3 (Homo sapiens) (UniProt P42330).
T2 sequence (whole entry): T1 sequence (P42330 whole entry)
Description: Inhibition of recombinant human AKR1C3 expressed in Escherichia coli BL21 […] at 50 uM using [14C]androstenedione as substrate in presence of NADPH generating system. A digest of the protocol: as §1

The target in assay [4] is T3, Prostaglandin G/H synthase 1 (Ovis aries, UniProt P05979).
T3 sequence (P05979 whole entry): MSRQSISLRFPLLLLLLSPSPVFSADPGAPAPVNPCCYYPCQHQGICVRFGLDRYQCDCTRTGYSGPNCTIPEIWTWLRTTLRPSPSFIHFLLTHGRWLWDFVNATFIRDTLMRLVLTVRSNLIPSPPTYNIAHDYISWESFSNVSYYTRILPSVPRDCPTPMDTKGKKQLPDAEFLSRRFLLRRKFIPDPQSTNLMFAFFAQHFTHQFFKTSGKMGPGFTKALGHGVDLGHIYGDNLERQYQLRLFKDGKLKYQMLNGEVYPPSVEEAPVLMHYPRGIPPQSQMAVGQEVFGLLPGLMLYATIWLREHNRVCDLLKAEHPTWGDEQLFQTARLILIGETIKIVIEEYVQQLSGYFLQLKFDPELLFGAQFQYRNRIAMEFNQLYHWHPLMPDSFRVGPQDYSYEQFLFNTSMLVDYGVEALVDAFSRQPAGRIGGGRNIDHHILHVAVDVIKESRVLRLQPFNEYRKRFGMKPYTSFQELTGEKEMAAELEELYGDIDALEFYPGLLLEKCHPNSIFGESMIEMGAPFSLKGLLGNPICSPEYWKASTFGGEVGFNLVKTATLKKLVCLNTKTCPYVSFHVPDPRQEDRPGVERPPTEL
Briefly: Inhibition of ovine COX1 assessed as reduction in PGF2alpha production by ELISA. Summed up: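 Commercial COX (ovine COX-1/human COX-2) inhibitor screening kit. PGH2 formed by COX is reduced by SnCl2 to PGF2α, which is quantified by ELISA absorbance. IC50 by linear regression. Mean ± SE of at least three experiments.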
Background: In an ELISA, binding on a coated surface is turned into a signal by an enzyme label.

For assay [5], the target named is T1, Aldo-keto reductase family 1 member C3. Description: Inhibition of AKR1C3 (unknown origin) using S-tetralol as substrate in presence of NADP+ by fluorimtery. A digest of the protocol:
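Purified recombinant enzyme (GST-tagged, glutathione-sepharose purified, thrombin-cleaved) with S-tetralol in 100 mM phosphate pH 7, 200 µM NADP+, 10% ethanol. […] NADPH formation followed fluorimetrically (ex 340/em 460 nm) at 37 °C. IC50 from initial velocities versus solvent controls; means of two experiments in triplicate.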

Assay [6] concerns the target T4, Aldo-keto reductase family 1 member C2 (Homo sapiens, UniProt P52895).
T4 sequence (P52895 whole entry): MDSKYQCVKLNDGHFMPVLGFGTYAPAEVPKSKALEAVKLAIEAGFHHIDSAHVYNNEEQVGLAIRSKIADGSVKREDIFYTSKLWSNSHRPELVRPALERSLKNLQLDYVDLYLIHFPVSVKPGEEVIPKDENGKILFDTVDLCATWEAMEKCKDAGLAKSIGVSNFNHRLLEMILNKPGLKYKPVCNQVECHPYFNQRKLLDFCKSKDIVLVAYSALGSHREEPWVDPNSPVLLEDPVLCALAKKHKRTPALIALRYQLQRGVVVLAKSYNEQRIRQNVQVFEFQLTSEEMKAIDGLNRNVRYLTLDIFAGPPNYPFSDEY
Description: Inhibition of AKR1C2 (unknown origin) using S-tetralol as substrate by fluorimtery. A digest of the protocol:
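Purified recombinant enzyme (GST-tagged, glutathione-sepharose purified, thrombin-cleaved) with S-tetralol in 100 mM phosphate pH 7, 200 µM NADP+, 10% ethanol. IC50 from initial velocities versus solvent controls; means of two experiments in triplicate.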

Assay [7] is filed under the species Homo sapiens. Description: Selectivity index, ratio of IC50 for AKR1C2 (unknown origin) to IC50 for AKR1C3 (unknown origin).
In assay [8] the target is T5, Prostaglandin G/H synthase 1 (Ovis aries) (UniProt P05979).
T5 sequence (whole entry): T3 sequence (P05979 whole entry)
Description: Inhibition of ovine COX1 assessed as reduction in PGF2alpha production at 100 uM by ELISA.

A short description of assay [9]: Selectivity index, ratio of IC50 for ovine COX1 to IC50 for AKR1C3 (unknown origin).
Assay [10] is filed under the species Homo sapiens. Briefly: Selectivity index, ratio of IC50 for human COX2 to IC50 for AKR1C3 (unknown origin).
In assay [11] the target is Prostaglandin G/H synthase 2 (Homo sapiens) (UniProt P35354). Description: Inhibition of human COX2 assessed as reduction in PGF2alpha production at 100 uM by ELISA.
The test system of assay [12] is CWR22R. Briefly: Antiproliferative activity against human 22Rv1 cells at 20 uM after 72 hrs by sulforhodamine B colorimetric proliferation assay. The assay is classed as functional, cell-based.
The test system of assay [13] is CWR22R. Briefly: Inhibition of AKR1C3-mediated testosterone production in human 22Rv1 cells at 100 uM after 1 hr in presence of androstenedione by ELISA. The assay is classed as functional. As to conditions: 22Rv1, 1 h.
Assay [14] deals with CWR22R. Briefly: Antiproliferative activity against human 22Rv1 cells after 72 hrs by sulforhodamine B colorimetric proliferation assay. It is filed as functional, cell-based. As to conditions: 22Rv1, 72 h. A digest of the protocol: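 22RV1 castration-resistant prostate cells were seeded at 10,000 cells/well in RPMI with 10% charcoal-stripped serum and allowed to adhere for 24 h at 37 °C, 5% CO2. Inhibitor dilutions in ethanol were added in triplicate for 72 h, with ethanol-matched controls (max 1% v/v). Growth was read by SRB and given as %T/C (treated/control OD). Means of two experiments, each in triplicate.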

In assay [15] the test system is CWR22R. Description: Inhibition of AKR1C3-mediated testosterone production in human 22Rv1 cells after 1 hr in presence of androstenedione by ELISA. It is filed as functional, cell-based. Summed up:
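22RV1 cells seeded at 30,000/well in RPMI with 10% charcoal-stripped serum, 24 h. Inhibitor added at four concentrations for 1 h, then 28 nM androstenedione, further 24 h. Supernatant testosterone measured by ELISA at 405 nm against a standard curve, corrected for androstenedione cross-reactivity. Means of two experiments in triplicate.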

The subject of assay [16] is CWR22R. Briefly: Antiproliferative activity against human 22Rv1 cells at 60 uM after 72 hrs by sulforhodamine B colorimetric proliferation assay. The assay is classed as functional, cell-based.
The test system of assay [17] is CWR22R. Description: Synergistic antiproliferative activity against human 22Rv1 cells at 60 uM after 72 hrs in presence of 10 uM abiraterone by sulforhodamine B colorimetric proliferation assay. It is filed as functional. A digest of the protocol: (§2)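 Co-treatment by SRB assay: 22RV1 cells in RPMI with 10% charcoal-stripped serum, given 60 µM inhibitor with or without 10 µM abiraterone or 20 µM enzalutamide for 72 h. Growth expressed as % T/C (mean OD treated/control ×100). Means of two experiments in triplicate.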

Assay [18] deals with CWR22R. Briefly: Synergistic antiproliferative activity against human 22Rv1 cells at 60 uM after 72 hrs in presence of 20 uM enzalutamide by sulforhodamine B colorimetric proliferation assay. The assay is classed as functional. A digest of the protocol:
as §2

Calls of active or inactive are those of the source. No cut-off for these calls is given here. Some results are limits rather than exact numbers.

The text below walks through data of ChEMBL document CHEMBL4130429, “Hydroxytriazole derivatives as potent and selective aldo-keto reductase 1C3 (AKR1C3) inhibitors discovered by bioisosteric scaffold hopping approach” (Eur J Med Chem, 2017).

Chain of Prostaglandin G/H synthase 2 (Homo sapiens) (P35354 whole entry, looked up): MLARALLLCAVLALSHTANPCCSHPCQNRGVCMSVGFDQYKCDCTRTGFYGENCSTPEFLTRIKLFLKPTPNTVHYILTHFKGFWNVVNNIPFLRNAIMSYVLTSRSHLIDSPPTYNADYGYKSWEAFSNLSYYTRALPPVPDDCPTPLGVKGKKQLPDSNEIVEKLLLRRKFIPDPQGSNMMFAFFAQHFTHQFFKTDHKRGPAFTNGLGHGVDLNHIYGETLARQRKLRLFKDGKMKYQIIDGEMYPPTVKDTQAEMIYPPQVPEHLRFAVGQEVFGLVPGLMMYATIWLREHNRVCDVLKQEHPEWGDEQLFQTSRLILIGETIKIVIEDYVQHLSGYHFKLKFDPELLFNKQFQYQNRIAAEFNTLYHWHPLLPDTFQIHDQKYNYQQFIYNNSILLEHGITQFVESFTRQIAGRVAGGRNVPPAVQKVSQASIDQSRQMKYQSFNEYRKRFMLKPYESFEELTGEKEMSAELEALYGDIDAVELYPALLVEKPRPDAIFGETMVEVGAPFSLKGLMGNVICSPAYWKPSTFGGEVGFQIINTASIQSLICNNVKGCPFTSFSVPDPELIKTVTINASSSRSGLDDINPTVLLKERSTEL

As to `C[C@]12CC[C@H](O)CC1=CC[C@@H]1[C@@H]2CC[C@]2(C)C(c3cccnc3)=CC[C@@H]12`, the outcome with CWR22R [1] was inactive.
As for `O=C(Nc1cccc(C(F)(F)F)c1)c1nonc1O`, the 50% inhibitory concentration (IC50) in [2] is more than 50 µM. Also, the inhibition in assay [3] was 35.4%.
Taken in the same sequence, the figures for `O=C(Nc1cccc(C(F)(F)F)c1)c1nsnc1O` were not below 50 µM and 47.2%.
As for `O=C(Nc1cccc(C(F)(F)F)c1)c1c(O)nnn1CC1CC1`, the IC50 is 13.2 µM in assay [2], more than 100 µM in assay [4], 1.6 µM in assay [5] and 70.6 µM in [6]. For the same compound, the Ratio IC50 in the assay filed under Homo sapiens [7] was 44; in assay [9] it was more than 63; in the assay filed under Homo sapiens [10], more than 63. The inhibition in assay [8] was found to be 17%; in assay [11], 9.6%.
Turning to `CNC(=O)c1ccc(N2C(=S)N(c3ccc(C#N)c(C(F)(F)F)c3)C(=O)C2(C)C)cc1F`, in the assay on CWR22R [12], the result was inactive.
Take `Cn1nc(O)c(C(=O)Nc2cccc(C(F)(F)F)c2)n1`: the half-maximal inhibitory concentration (IC50) in assay [2] was more than 50 µM. In addition, the inhibition in assay [3] came to 18.5%.
Turning to `COc1ccc(Cn2nnc(O)c2C(=O)Nc2cccc(C(F)(F)F)c2)cc1`, the IC50 in assay [2] is 3.56 µM; in [4], more than 100 µM; in [5] it was 0.31 µM; in assay [6], 73.2 µM; in the assay on CWR22R [14], 81.4 µM. Moreover, the Ratio IC50 in the assay listed under Homo sapiens [7] was 236; in assay [9], more than 322; in the assay listed under Homo sapiens [10] it was more than 322. The inhibition is 0% in assay [8], “Dose-dependent effect” with CWR22R [15] and 12% in assay [11]. Besides, in the assay with CWR22R [13], the inhibition at 100 µM was found to be 50%. Further, in the assay on CWR22R [16], the outcome was inactive. Besides, the Activity in the assay with CWR22R [17] is on record as 45%; with CWR22R [18], 50%.
Turning to `O=C(O)c1ccccc1Nc1cccc(C(F)(F)F)c1` [FLUFENAMIC ACID], the 50% inhibitory concentration (IC50) in assay [2] was 8.63 µM; in assay [4], 14 µM; in assay [5] it was 0.44 µM; in the assay on CWR22R [14] it was 115 µM.
`O=C(Nc1cccc(C(F)(F)F)c1)c1nn(CC2CC2)nc1O`: the half-maximal inhibitory concentration (IC50) in assay [2] is more than 50 µM. Moreover, the inhibition in assay [3] was determined as 5.35%.
On to `Cn1nnc(O)c1C(=O)Nc1cccc(C(F)(F)F)c1`, for which, in assay [2], the IC50 is 32.8 µM.
Take `O=C(Nc1cccc(C(F)(F)F)c1)c1c(O)nnn1Cc1ccccc1`: the 50% inhibitory concentration (IC50) is 10.2 µM in assay [2]; more than 100 µM in assay [4]; 0.48 µM in assay [5]; 62.9 µM in [6]; 67.1 µM with CWR22R [14]. Besides, the Ratio IC50 in the assay filed under Homo sapiens [7] was 131; in [9] it was more than 208; in the assay filed under Homo sapiens [10], more than 208. Moreover, the inhibition in assay [8] was determined as 15%; in assay [11] it was 7.5%.

In general, IC50 refers to the concentration that inhibits the measured activity by half. By inhibition is commonly meant the percentage by which the read-out fell short of the control.
